In brackets after ≈: the same amount, converted by molar mass. Activity calls are given as the source filed them. The calls are words filed in the database; no cut-off is given here.
What was measured:
[1] = Kinetic solubility of the compound in DMSO/PBS mixture after 20 hrs by RP-UPLC-UV method; type: physicochemical
How it was run: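 100 µM compound in 1% DMSO/PBS pH 7.4, shaken 20 h at 37 °C. Centrifuged to remove insoluble material; supernatant quantified by RP-UPLC-UV at 306 nm. Triplicate.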

[2] = Prodrug activation in DMSO/PBS mixture assessed as formation of Dimethyl (4-(((2,4-Diaminopteridin-6-yl)methyl)(methyl)amino)-benzoyl)-L-glutamate at 50 uM after <3 hrs in presence of 0.5 mM H2O2 by RP-UPLC-MS method
How it was run: (§1)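 50 µM prodrug in 30% DMSO/PBS pH 7.4 at 37 °C with diclofenac internal standard. Started with H2O2 at 0.5 mM final. Sampled 5 min to 4 h (some compounds to 48 h). RP-UPLC-UV at 306 nm. No-H2O2 control run in parallel. Triplicate.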

[3] = Half life in human plasma at 20 uM by RP-UPLC-UV method; type: ADME, cell-free
How it was run: (§2)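 Reconstituted lyophilized human or mouse plasma mixed about 1:1 with PBS and pre-warmed to 37 °C. Compound added to 20 µM final. […] Procaine (human) and diltiazem (mouse) as controls.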

NCI-H460 [4] = assay: Cytotoxicity against human NCI-H460 cells assessed as decrease in cell viability preincubated with H2O2 for 24 hrs followed by cell addition measured after 48 hrs by MTS assay; type: functional, cell-based
How it was run: (§3)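 Compound pre-activated at 125 µM with 1.25 mM H2O2 in DMSO:PBS 1:1, 24 h at 21 °C. Then added to MCF-7 or NCI-H460 cells (24 h attached) for 48 h. Final H2O2 <10 µM. MTS read at 490 nm. Triplicate. IC50 by non-linear regression.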

Mus musculus [5] = assay: Toxicity in collagen-induced DBA/1J mouse arthritis model assessed as decrease in body weight at 8.8 mg/kg, ip administered daily for 2 weeks starting on day 27 post first immunization measured thrice per week during compound dosing; type: organism-based; settings: in vivo, 336 h
How it was run: (§4)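 CIA in male DBA/1J mice (8–9 wk, n = 8/group) from chicken type-II collagen/CFA immunization (day −1, boost day 21). Daily i.p. dosing in 2% DMSO/PBS for 14 days starting day 27. Body weight recorded three times weekly as a general-health indicator, compared with vehicle. Data are mean ± SEM.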

[6] = Half life in SGF by RP-UPLC-UV method; type: physicochemical
How it was run: (§5)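 SGF or SIF (SIF adjusted to pH 7.5) dosed from a 10 mM DMSO stock. Incubated at 37 °C and sampled at 0, 1, 2, 4 and 24 h. Run in triplicate.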

MCF7 [7] = assay: Cytotoxicity against human MCF7 cells assessed as decrease in cell viability preincubated with H2O2 for 24 hrs followed by cell addition measured after 48 hrs by MTS assay; type: functional, cell-based; how it was run: as §3
[8] = Prodrug activation in DMSO/PBS mixture assessed as formation of aminopterin at 50 uM after <3 hrs in presence of 0.5 mM H2O2 by RP-UPLC-MS method; how it was run: as §1
Mus musculus [9] = assay: Antiarthritic activity in collagen-induced DBA/1J mouse arthritis model assessed as decrease in incidence of arthritis at 8.8 mg/kg, ip administered daily for 2 weeks starting on day 27 post first immunization measured thrice per week during compound dosing relative to control; type: functional, organism-based
How it was run: (§6)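 Male DBA/1J mice (8–9 wk, n = 8/group). Arthritis induced by intradermal tail-base immunization with 100 µg chicken type-II collagen in CFA on day −1, with a 50 µg boost on day 21. Daily i.p. dosing in 2% DMSO/PBS for 14 days from day 27. Blinded scoring three times weekly, 0–15 per limb (max 60). Vehicle group as control. Mann-Whitney test.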

[10] = Half life in PBS/DMSO mixture at pH 7.4 by RP-UPLC-UV method; type: physicochemical
Mus musculus [11] = assay: Antiarthritic activity in collagen-induced DBA/1J mouse arthritis model assessed as reduction of macroscopic score at 8.8 mg/kg, ip administered daily for 2 weeks starting on day 27 post first immunization measured thrice per week during compound dosing relative to control; type: functional, organism-based; how it was run: as §6
[12] = Prodrug activation in DMSO/PBS mixture assessed as formation of aminopterin at 50 uM measured within 2 hrs in presence of 0.5 mM H2O2 by RP-UPLC-MS method; how it was run: as §1
NCI-H460 [13] = assay: Cytotoxicity against human NCI-H460 cells assessed as decrease in cell viability after 48 hrs by MTS assay; type: functional, cell-based
How it was run: (§7)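 MCF-7 (DMEM) or NCI-H460 (RPMI), 10% FBS, seeded at 10^4 or 7×10^3 cells/well respectively and attached for 24 h. Exposed to serial compound concentrations for 48 h, then MTS read at 490 nm. DMSO ≤0.4% matched controls. Triplicate. IC50 by non-linear regression.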

[14] = Intrinsic clearance in CD1 mouse liver microsomes at 10 uM after 5 to 240 mins by RP-UPLC-UV method; type: ADME, microsome; settings: read-out: CLH
How it was run: (§8)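 Pooled male liver microsomes (human, or CD-1 mouse) in PBS at 37 °C with 10 µM compound. Reaction started with NADPH. Aliquots taken 0–60 min (mouse also 120 and 240 min) and quenched with cold MeCN/diclofenac. Read by RP-UPLC-UV, ln[C] vs time, first order. No-NADPH control run; verapamil (human) or diphenhydramine (mouse) as reference.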

[15] = Prodrug activation in DMSO/PBS mixture assessed as formation of (S)-dimethyl 2-(4-((2,4-diaminopteridin-6-yl)methylamino)benzamido)pentanedioate at 50 uM measured within 2 hrs in presence of 0.5 mM H2O2 by RP-UPLC-MS method; how it was run: as §1
[16] = Half life in mouse plasma at 20 uM by RP-UPLC-UV method; type: ADME, cell-free; how it was run: as §2
[17] = Prodrug activation in DMSO/PBS mixture assessed as formation of aminopterin at 100 uM after 2 to 48 hrs in presence of 0.25 to 10 mM H2O2 […]
MCF7 [18] = assay: Cytotoxicity against human MCF7 cells assessed as decrease in cell viability after 48 hrs by MTS assay; type: functional, cell-based; how it was run: as §7
[19] = Half life in SIF by RP-UPLC-UV method; type: physicochemical; how it was run: as §5
[20] = Metabolic stability in human plasma at 20 uM after 24 hrs by RP-UPLC-UV method; type: ADME, cell-free; settings: read-out: Stability; how it was run: as §2
[21] = Chemical stability in PBS/DMSO mixture at pH 7.4 after 24 hrs by RP-UPLC-UV method; type: physicochemical; settings: read-out: Stability
[22] = Prodrug activation in DMSO/PBS mixture assessed as formation of (S)-2-(4-(((2,4-diaminopteridin-6-yl)methyl)(4-hydroxybenzyl)amino)benzamido)pentanedioic acid at 50 uM measured within 2 hrs in presence of 0.5 mM H2O2 by RP-UPLC-MS method; how it was run: as §1
[23] = Metabolic stability in mouse plasma at 20 uM after 8 hrs by RP-UPLC-UV method; type: ADME, cell-free; settings: read-out: Stability; how it was run: as §2
[24] = Intrinsic clearance in human liver microsomes at 10 uM after 5 to 60 mins by RP-UPLC-UV method; type: ADME, microsome; settings: read-out: CLH; how it was run: as §8
[25] = Prodrug activation in DMSO/PBS mixture assessed as formation of (S)-dimethyl 2-(4-(((2,4-diaminopteridin-6-yl)methyl)(4-hydroxybenzyl)amino)benzamido)pentanedioate at 50 uM measured within 2 hrs in presence of 0.5 mM H2O2 by RP-UPLC-MS method; how it was run: as §1
[26] = Prodrug activation in DMSO/PBS mixture assessed as formation of (S)-dimethyl 2-(4-((2,4-diaminopteridin-6-yl)methylamino)benzamido)pentanedioate at 50 uM after 2 hrs in presence of 0.5 mM H2O2 by RP-UPLC-MS method
Mus musculus [27] = assay: Toxicity in collagen-induced DBA/1J mouse arthritis model assessed as decrease in body weight at 6.8 mg/kg, ip administered daily for 2 weeks starting on day 27 post first immunization measured up to day 33; type: organism-based; settings: in vivo, 336 h
How it was run: (§9)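 Male DBA/1J mice, 8–9 weeks. CIA induced by intradermal/subcutaneous tail-base immunization with 100 µg chicken type-II collagen in CFA on day -1, boosted with 50 µg on day 21. From day 27, i.p. dosing once daily for 14 days in 2% DMSO/PBS vehicle, n = 8 per group. Three times weekly, blinded limb scoring (0–15 per limb, max 60) and body weight. Reported as mean ± SEM; one-tailed Mann-Whitney test.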

Mus musculus [28] = assay: Antiarthritic activity in collagen-induced DBA/1J mouse arthritis model assessed as decrease in incidence of arthritis at 6.8 mg/kg, ip administered daily for 2 weeks starting on day 27 post first immunization measured thrice per week during compound dosing relative to control; type: functional, organism-based; how it was run: as §9
Mus musculus [29] = assay: Antiarthritic activity in collagen-induced DBA/1J mouse arthritis model assessed as reduction of macroscopic score at 6.8 mg/kg, ip administered daily for 2 weeks starting on day 27 post first immunization measured thrice per week during compound dosing relative to control; type: functional, organism-based; how it was run: as §9
Mus musculus [30] = assay: Antiarthritic activity in collagen-induced DBA/1J mouse arthritis model assessed as decrease in incidence of arthritis at 7 mg/kg, ip administered daily for 2 weeks starting on day 27 post first immunization measured thrice per week during compound dosing relative to control; type: functional, organism-based; how it was run: as §6
Mus musculus [31] = assay: Antiarthritic activity in collagen-induced DBA/1J mouse arthritis model assessed as reduction of macroscopic score at 7 mg/kg, ip administered daily for 2 weeks starting on day 27 post first immunization measured thrice per week during compound dosing relative to control; type: functional, organism-based; how it was run: as §6
Mus musculus [32] = assay: Toxicity in collagen-induced DBA/1J mouse arthritis model assessed as decrease in body weight at 7 mg/kg, ip administered daily for 2 weeks starting on day 27 post first immunization measured thrice per week during compound dosing; type: organism-based; settings: in vivo, 336 h; how it was run: as §4

## COC(=O)CC[C@H](NC(=O)c1ccc(N(C)Cc2cnc3nc(N)nc(NC(=O)OCc4ccc(B(O)O)cc4)c3n2)cc1)C(=O)OC
[1]; read-out: Kinetic_solubility
  solubility kinetic at 20 h: 3 µM (≈ 1.98 µg/mL)
[2]
  Drug metabolism: > 95%

## Nc1nc(N)c2nc(CN(Cc3ccc(B(O)O)cc3)c3ccc(C(=O)N[C@@H](CCC(=O)O)C(=O)O)cc3)cnc2n1
[3]
  half-life at 20 µM: 2.33 days
NCI-H460 [4]
  Activity: Active
Mus musculus [5]
  Activity: Non-Toxic
[6]
  half-life: 32.1 days
MCF7 [7]
  Activity: Active
[8]
  Drug metabolism: Metabolite detected
Mus musculus [9]
  Activity: Active
[10]
  half-life: 24 days
Mus musculus [11]
  Activity: Active
[12]
  Drug metabolism: Metabolite not detected
NCI-H460 [13]
  Activity: inactive
[1]; read-out: Kinetic_solubility
  solubility kinetic at 20 h: 83 µM (≈ 47.7 µg/mL)
[14]
  microsomal CLint at 10 µM: 2.6 µL/min/mg
[15]
  Drug metabolism: Metabolite not detected
[16]
  half-life at 20 µM: 2.62 days
[17]
  Drug metabolism: Metabolite detected
MCF7 [18]
  Activity: inactive
[19]
  half-life: 36.1 days
[20]
  remaining at 24 h, 20 µM: 82%
[21]
  remaining at 24 h: > 90%
[22]
  Drug metabolism: Metabolite detected
[23]
  remaining at 8 h, 20 µM: 91%
[24]
  microsomal CLint at 10 µM: 1.2 µL/min/mg

## COC(=O)CC[C@H](NC(=O)c1ccc(N(Cc2ccc(B(O)O)cc2)Cc2cnc3nc(N)nc(N)c3n2)cc1)C(=O)OC
[25]
  Drug metabolism: Metabolite detected
[12]
  Drug metabolism: Metabolite not detected
[1]; read-out: Kinetic_solubility
  solubility kinetic at 20 h: 4.1 µM (≈ 2.47 µg/mL)
[15]
  Drug metabolism: Metabolite not detected
[26]
  Drug metabolism: Metabolite detected

## Nc1nc(N)c2nc(CNc3ccc(C(=O)N[C@@H](CCC(=O)O)C(=O)O)cc3)cnc2n1 [AMINOPTERIN]
Mus musculus [27]
  Activity: Toxic
NCI-H460 [13]
  Activity: Active
[1]; read-out: Kinetic_solubility
  solubility kinetic at 20 h: > 1000 µM
MCF7 [18]
  Activity: Active
Mus musculus [28]
  Activity: Active
Mus musculus [29]
  Activity: Active

## COC(=O)CC[C@H](NC(=O)c1ccc(N(C)Cc2cnc3nc(N)nc(NC(=O)OCc4ccc(B(O)O)c(F)c4)c3n2)cc1)C(=O)OC
[1]
  solubility kinetic at 20 h: 4.6 µM (≈ 3.12 µg/mL)
[2]
  Drug metabolism: > 95%

## COC(=O)CC[C@H](NC(=O)c1ccc(N(C)Cc2cnc3nc(N)nc(NC(=O)OCc4ccc(B(O)O)c(C)c4)c3n2)cc1)C(=O)OC
[2]
  Drug metabolism: > 95%

## CN(Cc1cnc2nc(N)nc(N)c2n1)c1ccc(C(=O)N[C@@H](CCC(=O)O)C(=O)O)cc1 [METHOTREXATE]
Mus musculus [30]
  Activity: Active
NCI-H460 [13]
  Activity: Active
[1]; read-out: Kinetic_solubility
  solubility kinetic at 20 h: 2140 µM (≈ 971 µg/mL)
MCF7 [18]
  Activity: Active
Mus musculus [31]
  Activity: Active
Mus musculus [32]
  Activity: Toxic

From ChEMBL document CHEMBL4043304, “Synthesis and Evaluation of Hydrogen Peroxide Sensitive Prodrugs of Methotrexate and Aminopterin for the Treatment of Rheumatoid Arthritis” (J Med Chem, 2018)
